Calls of active or inactive are those of the source. The rule behind the calls is not given here.

Here are results for 13 compounds from ChEMBL document CHEMBL1914373, “Synthesis and biological evaluation of novel dimethyl[1,1'-biphenyl]-2,2'-dicarboxylate derivatives containing thiazolidine-2,4-dione for the treatment of concanavalin A-induced acute liver injury of BALB/c mice” (2011).

For test [1], the system named is RAW264.7. The experiment in a line: Antiinflammatory activity in LPS-stimulated mouse RAW264.7 cells assessed as inhibition of LPS-induced NO production after 22 hrs by Griess reaction. It counts as functional, cell-based. The method, boiled down: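 RAW 264.7 macrophages grown in RPMI 1640, 37 °C, 5% CO2; seeded 1 × 10^4/well, cultured 24 h, then exposed to LPS with or without compounds at a range of concentrations for 22 h. Supernatant mixed 1:1 with Griess reagent, 10 min at room temperature, A540 read; nitrite quantified against sodium nitrite standards in RPMI 1640. Three independent experiments.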
A general note: The Griess reaction detects nitrite, a stable product of nitric oxide.

Test [2] has as its system Mus musculus. The experiment in a line: Hepatoprotective activity in BALB/c mouse hepatitis model assessed as reduction in concanavalin A-induced increase in serum AST level at 50 mg/kg, […] relative to control. The format is functional. On the set-up: scale not given: the % may be the effect or the level left. Particulars: route oral.
Test [3] has as its system Mus musculus. Nature of the test: Antiinflammatory activity in ICR mouse assessed as reduction in carrageenan-induced paw edema at 50 mg/kg, po administered 30 mins before carrageenan challenge measured at 3 hr post challenge. The format is functional. On the set-up: scale not given: the % may be the effect or the level left. (In general: The carrageenan paw model is a standard test of acute inflammation.)

For test [4], the system named is Mus musculus. The experiment in a line: Hepatoprotective activity in BALB/c mouse hepatitis model assessed as reduction in concanavalin A-induced increase in serum ALT level at 50 mg/kg, […] relative to control. The format is functional. On the set-up: scale not given: the % may be the effect or the level left. Particulars: route oral.
The test system of test [5] is Rattus norvegicus. Nature of the test: Hepatoprotective activity […] assessed as decrease in liver lesions at 50 mg/kg, po administered before concanavalin A challenge by hematoxylin and eosin staining-based histopathology analysis. It counts as functional, organism-based. Details: dose 50 mg/kg.
Test [6] has as its system Rattus norvegicus. Nature of the test: Hepatoprotective activity […] assessed as reduction in concanavalin A-induced inflammatory cells infiltration at 50 mg/kg, po administered before concanavalin A challenge by hematoxylin and eosin staining-based histopathology analysis. On the set-up: dose 50 mg/kg. It counts as functional, organism-based.
Test [7] has as its system Mus musculus. Nature of the test: Antiinflammatory activity in po dosed ICR mouse assessed as reduction in carrageenan-induced paw edema administered 30 mins before carrageenan challenge measured up to 5 hrs. The format is functional, organism-based.
Test [8] has as its system Rattus norvegicus. The experiment in a line: Hepatoprotective activity […] assessed as reduction in necrosis in liver lobules at 50 mg/kg, po administered before concanavalin A challenge by hematoxylin and eosin staining-based histopathology analysis. The format is functional, organism-based. Details: dose 50 mg/kg.

In the case of `COC(=O)c1cc(OC)c2c(c1-c1c(C(=O)Oc3ccc(/C=C4\SC(=O)NC4=O)cc3OC)cc(OC)c3c1OCO3)OCO2`, in test [1], the inhibition result was “Active”. Same read-out and setting: to `COC(=O)c1cc(OC)c2c(c1-c1c(C(=O)Oc3cccc(/C=C4/SC(=O)NC4=O)c3)cc(OC)c3c1OCO3)OCO2` belongs “Active”; to `COC(=O)c1cc(OC)c2c(c1-c1c(C(=O)Oc3c(Br)cc(Br)cc3/C=C3/SC(=O)NC3=O)cc(OC)c3c1OCO3)OCO2`, “Active”.

Turning to `COC(=O)c1cc(OC)c2c(c1-c1c(C(=O)Oc3ccccc3/C=C3/SC(=O)NC3=O)cc(OC)c3c1OCO3)OCO2`, the inhibition result in test [1] was “Active”. On the same count and under the same terms, to `COC(=O)c1cc(OC)c2c(c1-c1c(C(=O)Oc3cc(/C=C4/SC(=O)NC4=O)ccc3OC)cc(OC)c3c1OCO3)OCO2` belongs “Active”. With `COC(=O)c1cc(OC)c2c(c1-c1c(C(=O)Oc3c(OC)cc(/C=C4\SC(=O)NC4=O)cc3OC)cc(OC)c3c1OCO3)OCO2`, the inhibition result in test [1] is “Active”. Turning to `CCOc1cc(/C=C2\SC(=O)NC2=O)ccc1OC(=O)c1cc(OC)c2c(c1-c1c(C(=O)OC)cc(OC)c3c1OCO3)OCO2`, the inhibition entry in test [1] was “Active”. On the same count and under the same terms, to `COC(=O)c1cc(OC)c2c(c1-c1c(C(=O)Oc3ccc(Cl)cc3/C=C3/SC(=O)NC3=O)cc(OC)c3c1OCO3)OCO2` belongs “Dose-dependent effect”; to `COC(=O)c1cc(OC)c2c(c1-c1c(C(=O)Oc3ccc(/C=C4\SC(=O)NC4=O)cc3F)cc(OC)c3c1OCO3)OCO2`, “Active”. Take `COC(=O)c1cc(OC)c2c(c1-c1c(C(=O)Oc3c(Cl)cc(Cl)cc3/C=C3/SC(=O)NC3=O)cc(OC)c3c1OCO3)OCO2`: in test [1], the inhibition result was “Active”. `COC(=O)c1cc(OC)c2c(c1-c1c(C(=O)OC)cc(OC)c3c1OCO3)OCO2` [BIFENDATE]: the Activity was 50.62% in test [2], 20.98% in test [3] and 44.58% in test [4]. Regarding `COC(=O)c1cc(OC)c2c(c1-c1c(C(=O)Oc3ccc(/C=C4\SC(=O)NC4=O)cc3)cc(OC)c3c1OCO3)OCO2`, the Activity in test [2] was 69.12%; in test [3] it was 54.88%; in test [7] it was “Dose-dependent effect”; in test [4] it was 94.96%. In addition, the inhibition result in test [1] is “Active”. Besides, the outcome in test [5], in test [6] and in test [8] was Active.

Consider `COC(=O)c1cc(OC)c2c(c1-c1c(C(=O)Oc3ccc(/C=C4\SC(=O)NC4=O)cc3Br)cc(OC)c3c1OCO3)OCO2`, for which the inhibition result in test [1] was “Active”.
